The source of these data is PubChem BioAssay AID624038 (The Scripps Research Institute Molecular Screening Center, 2012).

The structures appear in SMILES notation. In all, about 360,000 compounds went through this assay and about 1,100 (0.31%) were called active. This excerpt belongs to a sample that is enriched for actives. A number with no mark means an inactive call.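 How the source made its calls: active means activation above the run cutoff, the mean activation of all test compounds plus 3 SD (cut at about 18% in these data); inactive means the rest.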

Muscarinic acetylcholine receptor M5 (Homo sapiens), sequence (P08912 whole entry, looked up): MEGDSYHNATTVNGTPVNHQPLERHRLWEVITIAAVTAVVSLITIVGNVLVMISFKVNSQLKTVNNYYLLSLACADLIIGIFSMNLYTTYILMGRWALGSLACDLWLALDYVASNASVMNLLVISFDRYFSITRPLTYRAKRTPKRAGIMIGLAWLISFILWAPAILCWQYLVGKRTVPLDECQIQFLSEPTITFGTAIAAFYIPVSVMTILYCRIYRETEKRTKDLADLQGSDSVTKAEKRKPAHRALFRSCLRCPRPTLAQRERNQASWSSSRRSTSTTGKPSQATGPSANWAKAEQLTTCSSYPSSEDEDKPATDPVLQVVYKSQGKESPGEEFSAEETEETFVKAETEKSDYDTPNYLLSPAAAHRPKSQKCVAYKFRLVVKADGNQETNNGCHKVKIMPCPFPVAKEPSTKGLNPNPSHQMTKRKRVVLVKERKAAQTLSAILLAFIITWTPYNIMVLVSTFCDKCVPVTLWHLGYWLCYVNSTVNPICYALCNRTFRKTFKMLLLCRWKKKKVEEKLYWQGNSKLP

This assay addresses Muscarinic acetylcholine receptor M5 (Homo sapiens) (UniProt P08912). Kind of assay: CHRM5 PAMs potentiating acetylcholine calcium signal – CHO-K1 cells, Fluo-8 calcium fluorescence, primary screen (AID 624038). Particulars: CHO-K1 hM5, Fluo-8 calcium, ACh EC20 PAM; at 3 µM; active compounds read high; 0% = ACh EC20, 100% = ACh EC100. In short, it runs like this: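 System – CHO-K1 hM5 cells · Compound – 3 µM, single dose · Incubation – compound preincubation 140 s before EC20 acetylcholine addition · Technique – Fluo-8 calcium fluorescence · Measure – Max/basal fluorescence ratio as % of EC20–EC100 ACh window · Benchmarks – low control EC20 acetylcholine (0%), high control EC100 acetylcholine (100%) · Replication – singlicate, one well per test compound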
On to `CCCC1=Nc2cc(C(=O)NCc3ccco3)ccc2Sc2ccccc21`, for which the activation is 19.8% (active). Consider `COC(=O)c1ccc(CN2CCC(CO)(Cc3ccc(OC)cc3)CC2)cc1`, for which the activation was -13.3%. Turning to `O=C(CNC(=O)COc1ccccc1)NCCc1ccccn1`, the activation is -11%. `Cc1c(C(=O)Nc2cccc(-c3nnc4n3CCCCC4)c2)oc2ccccc12`: the activation is -11.2%. Regarding `CCOc1ccc(OCc2cccc(C(=O)N(CC)CC)c2)cc1`, the activation is -1.6%. Next, `CC(C)(C)NC(=O)CN(C(=O)c1ccc(Cl)nc1)c1cccc2ccccc12`: 22.9% (active).

As to `FC(F)(F)c1ccnc(Oc2ccc(C3=NCCS3)cc2)c1`, the activation is -0.95%. Next, `O=C(CC1(O)C(=O)N(CN2CCOCC2)c2ccccc21)c1ccccc1` (stereo not drawn): 37.4% (active). On to `O=C(COC(=O)/C=C/c1ccc(OC(F)F)cc1)NC1CCCCC1`, for which the activation is -3.38%. In the case of `COc1ccc2c(-c3ccccc3)cc(SCC(=O)N(C)C3CCS(=O)(=O)C3)nc2c1` (stereo not drawn), the activation is -0.41%.

Regarding `CCCCn1c(N)c(N(CCC(C)C)C(=O)CC2OC(=O)c3ccccc32)c(=O)[nH]c1=O` (stereo not drawn), the activation is -2.77%. On to `CCN(CC)c1ccc(C2C3CCCCC3(O)CCN2CC(=O)Nc2ccccc2)cc1` (stereo not drawn), for which the activation was -6.54%. The figure for `N#Cc1c(-c2ccccc2)c(-c2ccccc2)n[nH]c1=O` is 20.6% (active); for `Cc1ccc(-c2cccc([C@H]3[C@@H]4C=CC[C@@H](C)[C@@H]4C(=O)N3Cc3ccccc3)c2)cc1` it is -3.69%; for `Cn1ncc(Br)c1C(=O)NC1CCCC1` it is 36.9% (active).

As to `COc1cc(OC)cc(C(=O)NCC(=O)OCC(=O)NC(C)CCc2ccccc2)c1` (stereo not drawn), the activation was 21.1% (active). The figure for `O=C(CS(=O)(=O)c1ccccc1)Nc1ccc(S(=O)(=O)Nc2ccccn2)cc1` is -5.27%; for `O=C(NC1CCCCC1)C1CCC(CNS(=O)(=O)c2ccccc2)CC1` (stereo not drawn) it is -2.41%. Next, `Cc1nn(Cc2ccc(F)cc2)c(C)c1NC(=O)c1cccnc1Cl`: 24.4% (active). Next, `COC(=O)c1ccc(C)c(NC(=O)C2CC(=O)N(C3CCCC(C)C3C)C2)c1` (stereo not drawn): 0.01%; `CCCCSc1nnc(-c2ccc(C)cc2)o1`: 19.1% (active). Consider `CCC1CCCCN1CCNS(=O)(=O)c1ccc2c(c1)CCN2C(C)=O` (stereo not drawn), for which the activation is 2.47%.

`CC(CCc1ccccc1)NC(=O)COC(=O)c1ccc(F)cc1` (stereo not drawn): the activation was -4.05%. Next, `CCOC(=O)c1c(NC(=O)NC(C)(C)C)sc2c1CCN(C)C2`: -2.43%.

Consider `COc1ccc(C(=O)NC2CCN(C(=O)Nc3ccc(F)cc3)CC2)cc1`, for which the activation was 1.29%.

As for `Cc1cc(C)n(-c2ccc3nncn3n2)n1`, the activation is 0.99%. The figure for `CC(NC(=O)C(=O)Nc1nccs1)c1ccccc1` (stereo not drawn) is 20.9% (active); for `COc1ccc(NC(=O)CC(NC(C)c2ccccc2)C(=O)O)cc1` (stereo not drawn) it is -1.9%; for `CCc1ccc(N(CC)c2ncnc3nc[nH]c23)cc1` it is -3.31%. In the case of `Cc1cc(C(=O)OCC(=O)Nc2nccs2)c2ccccc2n1`, the activation is -1.11%.

Regarding `O=C(CCN1C(=O)[C@@H]2Cc3ccccc3CN2C1=O)NCCc1ccccc1`, the activation was -2.71%.

As for `Cc1cc(N/N=C\c2ccc(Br)cc2)nc(-n2nc(C)cc2C)n1`, the activation is 20.4% (active). The figure for `Cc1ccc(Br)c(NS(=O)(=O)c2cccc(C(=O)N3CCNC(=O)C3)c2)c1` is -1.57%; for `CC(C)(C)OC(=O)C[C@@H]1C/C=C\C[C@H](CC(=O)N[C@@H](CO)Cc2ccccc2)C(=O)N[C@H](Cc2ccccc2)COC1=O` it is -0.44%.

With `Cc1nn(Cc2ccc(Cl)c(Cl)c2)c(C)c1NC(=O)c1cc(C2CC2)on1`, the activation is -11.4%.

Consider `O=C(Nc1cc(S(=O)(=O)N2CCOCC2)ccc1OCC(F)(F)F)c1ccc(N2CCCC2=O)cc1`, for which the activation is -1.35%. The figure for `Cc1cc(-n2cnc(-c3cn(C)nc3C)n2)no1` is -0.03%. Next, `N#CC1=C(N)OC2=C(C(=O)CCC2)C1C1CC=CCC1` (stereo not drawn): -4.35%; `O=C(NNC(=O)C1CCC1)c1ccccc1`: 2.72%; `Cc1nn(Cc2ccc(F)cc2)c(C)c1NC(=O)c1noc2c1CCc1ccccc1-2`: -7.62%. The figure for `COc1ccc(NC(=O)CS(=O)(=O)c2ccccc2)cc1` is 18.2% (active); for `Cc1ccc2oc(=O)c3cnn(CC(=O)N4CCN(c5ccccn5)CC4)c3c2c1` it is -15.1%; for `CC(=O)Oc1ccc(-c2cccc(C(=O)N3CCCCC3)c2)cc1` it is -3.42%. On to `CCN(C[C@H]1N[C@@](CC)(C(=O)OC)[C@H]2C(=O)N(C)C(=O)[C@@H]12)C(=O)Nc1ccc(F)cc1`, for which the activation was -0.26%. Consider `CCCC(CNC(=O)COC(=O)C1=NNC(=O)CC1)c1ccc(Cl)cc1Cl` (stereo not drawn), for which the activation is 8.77%. Next, `CC(=O)c1c(C)[nH]c(C(=O)NCCCN2CCCC2)c1C`: 18.1% (active); `COc1ccc(OC)c(S(=O)(=O)Nc2ccccc2F)c1`: -7.66%; `CCc1nc2ccc(C(=O)N3CCC(O)(Cc4ccccc4)CC3)cn2c1N(C)C(=O)Cc1ccccc1`: 1.27%. Next, `CN(C)CCCN1C(=O)CSC1c1ccc([N+](=O)[O-])cc1` (stereo not drawn): 8.84%. Next, `CCOC(=O)c1cnc(-n2nc(C)cc2C)nc1NNc1cc(C)nc(-c2ccccc2)n1`: 0.83%; `COc1ccc(OCc2cccc(C(=O)N3CCCC3)c2)cc1`: 19.1% (active). In the case of `CC(=O)c1c(C)[nH]c(C(=O)NCc2ccc(C)cc2)c1C`, the activation is 11.5%. The figure for `CC1CN(CCCOc2ccccc2-c2ccccc2)CC(C)O1` (stereo not drawn) is 0.63%. For `CCN(CC)S(=O)(=O)c1cc([N+](=O)[O-])ccc1N=Nc1c(O)n(C)c2ccccc12`, the activation is -2.02%. As for `NC1=C([N+](=O)[O-])C(c2ccccc2)C2=C(CCCC2=O)O1` (stereo not drawn), the activation is 23.6% (active). For the molecule `COc1ccc(COC(=O)N/N=C(\C)CC(=O)Nc2ccc(Cl)cc2)cc1`, the activation was -3.42%. Next, `COc1ccc(/C=N/NC(=O)C(C)N(c2ccc(OC)cc2)S(C)(=O)=O)cc1` (stereo not drawn): -7.14%. Next, `CCCCN(CC)CCNC(=O)c1[nH]c(C)c(C(C)=O)c1C`: -11.2%. The figure for `COc1ccc(/C=C(/NC(=O)c2ccco2)C(=O)Nc2ccc(C(C)=O)cc2)cc1` is 5.57%; for `O=C(c1ccco1)N1CCN(CCOc2ccccc2)CC1` it is 2.94%. As for `CCOc1ccc(C(=O)NC2CCN(C(=O)Nc3ccccc3OC)CC2)cc1`, the activation is 19.6% (active). For the molecule `CN1CCC(=NNC(=O)CN(c2cccc(Cl)c2)S(C)(=O)=O)CC1`, the activation was 7.47%. For the molecule `CCCn1c(O)c(CN2CCCC(C)C2)c(C)c(C#N)c1=O` (stereo not drawn), the activation was -2.92%. The figure for `CC(C)Cn1cc(-c2cncc3nccn23)cn1` is -3.57%; for `O=C(O)C(CCc1ccccn1)c1ccccc1` (stereo not drawn) it is 19.2% (active). As for `CCOC(=O)[C@H]1Nc2ccc(Cl)cc2[C@@H]2[C@H]1C1CC(c3ccccc31)N2C(=O)OCc1ccccc1` (stereo partly drawn), the activation was -15.8%. The figure for `CCN(CCn1cccn1)C(=O)CC1C(=O)NCCN1Cc1cccc(OC)c1OC` (stereo not drawn) is -1.21%. The figure for `Cc1ccc(NC(=O)CSc2nnc(CNC(=O)c3ccccc3F)o2)cc1` is 0.28%. `Cc1ccc(C(C(=O)NCc2ccco2)N(CC2CCCO2)C(=O)Cn2nnc3ccccc32)cc1` (stereo not drawn): the activation was -1.09%. The figure for `O=C(CCN1C(=O)[C@@H]2Cc3ccccc3CN2C1=O)NCc1ccccc1` is 21.5% (active); for `O=C(COC(=O)/C=C/c1nc2ccccc2s1)Nc1ccccc1Oc1ccccc1` it is 1.93%. Next, `CC(C)(C)n1nc(Cc2cccc3ccccc23)c(C#N)c1N`: -3.53%; `Cc1nn(C)c(C)c1Sc1ccccc1N`: -3.24%. Turning to `CN1C2CCC1CC(NC(=O)c1ccc([N+](=O)[O-])cc1)C2` (stereo not drawn), the activation was 0.81%. For the molecule `Cc1ccc(C)c(N2CCN(C(=O)CCc3nc(-c4cccc(C(F)(F)F)c4)no3)CC2)c1`, the activation was -0.63%. In the case of `COCCCNCC(=O)Nc1sc(C)c(C)c1C(=O)OC`, the activation is 12.8%. Next, `CCOC(=O)N1CCC(NC(=O)C(C)n2c3ccccc3c3cnn(C)c(=O)c32)CC1` (stereo not drawn): -5.66%. With `CCCNC(=O)COc1coc(CN2CCN(Cc3ccccc3)CC2)cc1=O`, the activation was -3.51%. The figure for `Cc1cccc(Nc2nc(-c3ccccc3)cs2)n1` is 22.1% (active). The figure for `COc1ccc(OCC(=O)NCCS(=O)(=O)N2CCN(c3ccc(F)cc3)CC2)cc1` is 5.36%. Next, `c1ccc(CCc2ccccn2)cc1`: -5.1%; `O=C(CNC(=O)c1ccccc1F)c1ccc(Br)cc1`: 1.83%.

For the molecule `O=C(COc1ccc(Cl)cc1)NCCS(=O)(=O)N1CCN(c2ccc(F)cc2)CC1`, the activation was -8.06%. In the case of `CCOc1cc(C(C(=O)NCC2CCCO2)N(C(=O)Cn2nnc3ccccc32)c2cccc(OC)c2)ccc1O` (stereo not drawn), the activation is 19% (active). The figure for `CC(C)(C)C1CCC(OC(=O)CCC(=O)Nc2ccccc2)CC1` (stereo not drawn) is -2.13%. The figure for `CCCCCCCCN1C(=O)[C@H](CC(=O)NCC23CC4CC(CC(C4)C2)C3)C[C@@]2(C(=O)OC)CCCCC=C12` is -2.23%; for `CCOC1CS(=O)(=O)CC1OCC` (stereo not drawn) it is 27.7% (active); for `O=C(NNS(=O)(=O)c1ccc(F)cc1)c1cnccn1` it is -12.5%.

In the case of `CCCCCNC(=O)C1C(=O)Nc2ccccc2C(=O)N1C(C)(C)C` (stereo not drawn), the activation is 7.08%. The figure for `Nc1ccn(CC(=O)N2CCN(c3ccccn3)CC2)c(=O)n1` is 19% (active); for `CCN(Cc1ccccc1)S(=O)(=O)c1cc2c3c(c1)CCN3C(=O)CC2` it is 3.77%. In the case of `COc1ccc(C2=NN(C(=O)CSc3nnnn3C)C(c3ccco3)C2)cc1` (stereo not drawn), the activation is 8.48%. For `Cc1ccc(NC(=O)CSc2nnc(CNC(=O)c3ccccc3F)o2)cc1Cl`, the activation was -1.76%.
